Experiments:
[1] = target: T1, Muscarinic acetylcholine receptor M4 (Homo sapiens) (UniProt P08173); assay: (§1) Positive allosteric modulation of recombinant human muscarinic acetylcholine receptor M4 expressed in CHOK1 cells coexpressing G-alpha16 assessed as increase in carbachol-induced intracellular calcium flux at 10 uM preincubated for 5 mins followed by carbachol addition by Fluo4-AM dye based FLIPR assay relative to carbachol; format: functional, cell-based; conditions: CHO-K1
T1 sequence (whole entry): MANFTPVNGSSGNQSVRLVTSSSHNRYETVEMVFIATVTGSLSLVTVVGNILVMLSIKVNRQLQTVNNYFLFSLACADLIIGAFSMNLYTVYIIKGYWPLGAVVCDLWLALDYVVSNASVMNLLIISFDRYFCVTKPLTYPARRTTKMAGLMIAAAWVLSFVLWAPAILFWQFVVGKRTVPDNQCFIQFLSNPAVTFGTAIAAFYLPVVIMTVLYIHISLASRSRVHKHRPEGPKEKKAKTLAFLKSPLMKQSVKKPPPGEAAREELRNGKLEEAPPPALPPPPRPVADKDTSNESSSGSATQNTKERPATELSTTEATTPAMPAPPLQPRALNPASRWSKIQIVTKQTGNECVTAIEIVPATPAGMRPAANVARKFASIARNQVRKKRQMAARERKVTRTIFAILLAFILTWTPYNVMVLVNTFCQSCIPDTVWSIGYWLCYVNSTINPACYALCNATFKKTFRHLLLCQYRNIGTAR
How it was run: (§2)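 CHO-K1 cells stably expressing human or rat M1–M5; M2 and M4 lines also co-express human Gα16. Cells loaded with 3.1 μM Fluo-4 AM in HBSS/20 mM HEPES pH 7.5/BSA/2.5 mM probenecid for ~2 h at room temperature. Test substance at 10 μM final, then carbachol (0.0024 nM–100 μM) ~5 min later; Ca2+ read by FLIPR Tetra. Fold shift = carbachol EC50 without / with test substance, from logistic fits.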

[2] = target: T2, Muscarinic acetylcholine receptor M5 (Rattus norvegicus) (UniProt P08911); assay: Positive allosteric modulation of recombinant rat muscarinic acetylcholine receptor M5 expressed in CHOK1 cells assessed as increase in carbachol-induced intracellular calcium flux at 10 uM preincubated for 5 mins followed by carbachol addition by Fluo4-AM dye based FLIPR assay relative to carbachol; format: functional, cell-based; conditions: CHO-K1; how it was run: as §2
T2 sequence (whole entry): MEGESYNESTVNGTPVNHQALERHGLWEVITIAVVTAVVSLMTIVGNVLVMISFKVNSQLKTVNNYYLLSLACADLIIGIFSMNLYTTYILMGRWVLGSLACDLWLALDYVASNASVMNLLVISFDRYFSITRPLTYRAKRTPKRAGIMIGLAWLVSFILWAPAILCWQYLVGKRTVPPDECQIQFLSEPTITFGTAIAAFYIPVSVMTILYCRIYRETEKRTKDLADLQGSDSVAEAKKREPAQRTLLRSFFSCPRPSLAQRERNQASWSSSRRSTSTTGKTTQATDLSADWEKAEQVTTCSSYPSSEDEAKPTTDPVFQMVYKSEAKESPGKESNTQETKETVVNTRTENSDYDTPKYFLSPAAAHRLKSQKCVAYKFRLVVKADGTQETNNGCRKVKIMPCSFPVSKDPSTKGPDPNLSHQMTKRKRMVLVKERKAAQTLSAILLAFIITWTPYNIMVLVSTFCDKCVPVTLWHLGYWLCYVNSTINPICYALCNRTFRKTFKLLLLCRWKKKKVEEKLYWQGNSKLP

[3] = target: T3, Muscarinic acetylcholine receptor M2 (Homo sapiens) (UniProt P08172); assay: as §1, with “M2” for “M4”, “Fluo4-AM” for “Fluo4-AM dye”; format: functional, cell-based; conditions: CHO-K1; how it was run: as §2
T3 sequence (whole entry): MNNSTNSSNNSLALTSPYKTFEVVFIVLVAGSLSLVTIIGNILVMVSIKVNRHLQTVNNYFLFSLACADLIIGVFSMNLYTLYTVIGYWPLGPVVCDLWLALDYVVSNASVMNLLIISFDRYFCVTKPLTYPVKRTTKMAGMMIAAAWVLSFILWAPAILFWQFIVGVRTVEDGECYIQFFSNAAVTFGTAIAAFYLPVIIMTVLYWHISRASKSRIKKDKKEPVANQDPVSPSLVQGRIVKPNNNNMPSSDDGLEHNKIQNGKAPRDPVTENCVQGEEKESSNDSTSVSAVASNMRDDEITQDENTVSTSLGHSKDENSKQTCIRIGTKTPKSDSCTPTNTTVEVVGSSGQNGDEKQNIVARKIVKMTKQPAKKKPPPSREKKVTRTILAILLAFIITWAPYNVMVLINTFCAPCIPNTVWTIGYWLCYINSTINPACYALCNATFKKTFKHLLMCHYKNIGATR

[4] = target: Muscarinic acetylcholine receptor M3 (Rattus norvegicus) (UniProt P08483); assay: Positive allosteric modulation of muscarinic acetylcholine receptor M3 in Sprague-Dawley rat urinary bladder assessed as increase in 8 Hz electrical field stimulation-induced bladder contraction by measuring tension of isolated bladder contraction at 10 uM (reference value: 2.21 +/- 0.26 g)
Chain of Muscarinic acetylcholine receptor M3 (Rattus norvegicus) (P08483 whole entry, looked up): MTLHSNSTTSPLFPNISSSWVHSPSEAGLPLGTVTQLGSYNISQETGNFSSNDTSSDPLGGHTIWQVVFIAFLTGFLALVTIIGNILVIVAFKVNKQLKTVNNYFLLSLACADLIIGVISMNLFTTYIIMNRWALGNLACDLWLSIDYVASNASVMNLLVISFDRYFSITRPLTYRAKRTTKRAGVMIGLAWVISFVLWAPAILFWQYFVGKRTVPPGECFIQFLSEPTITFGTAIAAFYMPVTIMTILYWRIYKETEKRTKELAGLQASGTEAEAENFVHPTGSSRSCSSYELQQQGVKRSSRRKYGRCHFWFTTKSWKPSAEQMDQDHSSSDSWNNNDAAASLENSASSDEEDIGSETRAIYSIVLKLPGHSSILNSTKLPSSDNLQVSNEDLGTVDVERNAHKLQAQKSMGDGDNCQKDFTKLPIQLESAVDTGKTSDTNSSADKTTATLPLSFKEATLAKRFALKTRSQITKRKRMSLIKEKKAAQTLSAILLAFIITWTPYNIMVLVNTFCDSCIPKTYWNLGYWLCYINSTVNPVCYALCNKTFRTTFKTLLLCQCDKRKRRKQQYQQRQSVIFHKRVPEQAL
How it was run: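 Female Sprague-Dawley rats, 9–10 weeks old. Longitudinal bladder strips (~10×2 mm) in Krebs at 37°C, gassed with 95% O2/5% CO2. EFS at 8 Hz, 10 s trains, 0.3 ms pulses, voltage set to give about half-maximal response. Drug added cumulatively at 1, 3 and 10 μM, 10 stimulations per concentration. Contraction = peak minus basal tone, averaged over the last 3 contractions and compared with pre-drug value (n=7).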

[5] = Half life in Crl:CD(SD) rat at 1 mg/kg, po measured up to 24 hrs by LC-MS/MS analysis; format: ADME, organism-based; conditions: in vivo
How it was run: (§3)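 Male Crl:CD(SD) rats, 8 weeks old, food deprived (n=4); iv 0.3 mg/kg or po 1 mg/kg in DMF/propylene glycol/water for injection (1/1/8) containing 1 M NaOH (2 equivalents). Plasma sampled to 24 h, assayed by validated LC-MS/MS. Parameters from each animal by noncompartmental analysis, reported as means.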

[6] = AUCinfinity in Crl:CD(SD) rat at 0.3 mg/kg, iv measured up to 24 hrs by LC-MS/MS analysis; format: ADME, organism-based; set-up: dose 0.3 mg/kg, route intravenous, time infinity; conditions: in vivo; how it was run: as §3
[7] = target: Muscarinic acetylcholine receptor M3 (Homo sapiens) (UniProt P20309); assay: as §1, with “M3” for “M4”, “cells” for “cells coexpressing G-alpha16”; format: functional, cell-based; conditions: CHO-K1; how it was run: as §2
Chain of Muscarinic acetylcholine receptor M3 (Homo sapiens) (P20309 whole entry, looked up): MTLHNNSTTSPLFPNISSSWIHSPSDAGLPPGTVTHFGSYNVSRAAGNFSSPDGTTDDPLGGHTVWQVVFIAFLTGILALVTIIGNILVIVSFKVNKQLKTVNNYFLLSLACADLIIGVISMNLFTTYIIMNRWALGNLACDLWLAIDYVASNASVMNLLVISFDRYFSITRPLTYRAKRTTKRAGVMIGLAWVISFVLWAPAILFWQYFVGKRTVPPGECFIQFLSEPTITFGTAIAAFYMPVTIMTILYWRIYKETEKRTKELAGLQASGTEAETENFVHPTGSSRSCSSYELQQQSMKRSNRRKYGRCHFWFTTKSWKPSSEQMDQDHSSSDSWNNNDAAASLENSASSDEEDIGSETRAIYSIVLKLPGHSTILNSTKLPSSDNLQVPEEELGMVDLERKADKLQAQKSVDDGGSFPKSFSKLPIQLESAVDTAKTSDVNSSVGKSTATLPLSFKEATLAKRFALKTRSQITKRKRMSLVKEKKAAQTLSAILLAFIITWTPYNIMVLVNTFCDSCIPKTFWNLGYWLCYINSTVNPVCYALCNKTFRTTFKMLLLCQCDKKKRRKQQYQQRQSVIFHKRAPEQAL

[8] = target: Muscarinic acetylcholine receptor M3 (Rattus norvegicus) (UniProt P08483); assay: Positive allosteric modulation of recombinant rat muscarinic acetylcholine receptor M3 expressed in CHOK1 cells assessed as increase in carbachol-induced intracellular calcium flux at 10 uM preincubated for 5 mins followed by carbachol addition by Fluo4-AM dye based FLIPR assay relative to carbachol; format: functional, cell-based; conditions: CHO-K1; how it was run: as §2

- fold change (FC) [1]: 1
- fold change (FC) [2]: 110
- fold change (FC) [3]: 1.3
- Activity [4]: 3.49 g
- half-life [5]: 2.16 h
- AUC(0-inf) [6]: 330 ng·h/mL
- fold change (FC) [7]: 269
- fold change (FC) [8]: 158
Compound: CC[C@@H]1CCCN1Cc1sc(NC(=O)c2cnc(N3CCC(C(=O)O)CC3)cn2)nc1-c1ccc(OC)c(C(F)(F)F)c1.Cl.Cl

— ChEMBL document CHEMBL4622869, “Discovery and structure-activity relationships study of positive allosteric modulators of the M3 muscarinic acetylcholine receptor” (Bioorg Med Chem, 2020)
